TCR CD3 inh = inhibitors of human TCR-CD3 interaction, primary screen, biochemical, fluorescence, TAMRA-labeled TCR probe; inhibition, % at 9.4 µM; 360,000 compounds, 0.37% hits; T-cell receptor (TCR); AID 651800, 2012; in the data active = inhibition above about 19%;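 note: recombinant mutant TCR 2C K166C tagged with TAMRA read by polarization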
SIAE primary = human SIAE inhibitors, primary screen, biochemical, fluorescence polarization, FP-Rh probe, 1536-well HTS; 370,000 compounds, 0.69% hits; inhibition, % at 9.66 µM; SIAE FP-Rh probe binding; Sialate O-acetylesterase (Homo sapiens), Q9HAT2; AID 1053197, 2014;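 active = inhibition above a cutoff: mean of compounds within the control limits plus 3 SD of those, cut at about 17% in these data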
Tn6 DDE FP = inhibitors of Tn6 peptide binding to fibrin DD(E), primary screen, biochemical, fluorescence polarization, human fibrin, Tn6 probe | Fibrinogen beta chain (Homo sapiens), P02675 | Fibrin DD(E) TRITC-Tn6 fluorescence polarization displacement | inhibition, % at 8.3 µM | 370,000 compounds, 0.21% hits | AID 720509, 2013;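 active = inhibition above a per-campaign cutoff: mean of compounds within control limits plus 3 SD, cut at about 15% in these data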
HTRA1 inh = HTRA1 serine protease inhibitors, primary screen, biochemical, fluorescence polarization, HTS. inhibition, % at 5.96 µM. 340,000 compounds, 0.5% hits. Q92743. recombinant HTRA1, FP-rhodamine activity-based probe; in the data active = inhibition above about 36%
Target sequence (Q92743 whole entry, looked up): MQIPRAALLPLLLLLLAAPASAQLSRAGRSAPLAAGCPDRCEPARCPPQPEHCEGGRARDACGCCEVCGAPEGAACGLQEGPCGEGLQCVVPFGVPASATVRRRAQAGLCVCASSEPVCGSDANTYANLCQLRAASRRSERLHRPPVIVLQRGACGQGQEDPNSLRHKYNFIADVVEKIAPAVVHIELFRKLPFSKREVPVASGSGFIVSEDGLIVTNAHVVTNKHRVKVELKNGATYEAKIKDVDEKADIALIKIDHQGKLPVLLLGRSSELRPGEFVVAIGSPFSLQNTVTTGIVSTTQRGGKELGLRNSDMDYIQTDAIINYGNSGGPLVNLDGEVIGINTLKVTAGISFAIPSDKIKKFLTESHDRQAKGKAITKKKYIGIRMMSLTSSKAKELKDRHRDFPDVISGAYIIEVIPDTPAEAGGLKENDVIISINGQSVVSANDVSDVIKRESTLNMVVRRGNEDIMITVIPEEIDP
mABHD4 FP = ABHD4 inhibitors, primary screen, biochemical, fluorescence polarization, mouse. (Lyso)-N-acylphosphatidylethanolamine lipase (Mus musculus), Q8VD66. purified mABHD4, FP-Rh probe fluorescence polarization. inhibition, % at 8.92 µM. 370,000 compounds, 0.54% hits. AID 720543, 2013;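 active = inhibition exceeding the mean over every tested compound plus 3 SD, cut at about 30% in these data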
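system = mouse ABHD4 enzyme, wild type | medium = HEPES pH 7.0, NaCl, Pluronic buffer | also added = FP-Rh probe | incubation = Enzyme–compound pre-incubation 45 min, then probe 60 min, both 25 °C | technique = fluorescence polarization, excitation 525 nm, emission 598 nm, BODIPY TMR filters | controls = S159A mutant high control, sample median low control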
Tn7 DDE FP = inhibitors of Tn7 peptide binding to fibrin DD(E), primary screen, biochemical, fluorescence polarization, human fibrin, Tn7 probe | 370,000 compounds, 0.13% hits | AID 720508, 2013 | inhibition, % at 8.3 µM | FP displacement of FITC-Tn7 peptide from fibrin DD(E); 0% = median of compound wells per plate;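 active = inhibition above the mean of compounds falling within the control limits plus 3 SD of them, cut at about 14% in these data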
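Also added: labelled Tn7 tracer, 0.1 µM; Assay system: human fibrin DD(E) protein; Amount: 2 µM fibrin DD(E); Schedule: 10 min compound pre-incubation, 3 h probe incubation at room temperature; Repeats: one replicate per compound; Read-out basis: percent inhibition; Measured by: fluorescence polarization of the labelled Tn7 tracer.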
SIAE confirm = human SIAE inhibitors, retest, confirmation, biochemical, fluorescence polarization, FP-Rh probe, triplicate; 2,300 compounds, 13% hits; SIAE FP-Rh activity-based probe; shares compounds with SIAE primary; inhibition, % at 9.66 µM;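 active = mean inhibition of the replicates above the hit cutoff set in the primary screen, cut at about 17% in these data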;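 note: inhibitors lower polarization as more probe stays unbound to SIAE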
Each line names hits and unclear results; the compound was inactive in the other large screens (follow-up assays come after a bar, where shown). Compounds with a hit are over-represented: about 1.8% of the library has one in this group of screens.

Cn1c(=O)c2cc(NC(=S)NCc3ccccc3F)ccc2n1Cc1ccc(F)cc1	none (no result: HTRA1 inh)
COC(=O)c1sc(-c2ccccc2)cc1NC(=O)C1CC1	none
COc1ccc(C2CC(C)(c3ccc(OC)cc3)Nc3ccccc3N2)cc1 (stereo not drawn)	SIAE primary 17 | SIAE confirm inactive
Brc1cc2c(cc1C1Nc3ccccc3C3C=CCC31)OCO2 (stereo not drawn)	none
O=C(CSc1nnc2ccccn12)NC(=O)c1cccc([N+](=O)[O-])c1	none
CCCCNc1c(-c2cccc(SC3CCCCC3)c2)nc2ccc(Cl)cn12	none
CCOc1ccc(NC(=O)Nc2cc(-c3ccccc3)sc2C(=O)OC)cc1	SIAE primary 29 | SIAE confirm inactive
Cc1ccc2c(c1)=C(c1sc(N(C)c3ccc(O)cc3)nc1O)C(=O)N=2	SIAE primary 17 | SIAE confirm inactive
COc1ccc(C2C(C(=O)N3CCOCC3)CC(=O)N2c2ccc(OC)cc2)cc1 (stereo not drawn)	none (no result: TCR CD3 inh, HTRA1 inh)
CN(C)c1cccc2c(S(=O)(=O)NC(=O)[C@H]3O[C@@H](n4cnc5c(N)ncnc54)[C@H](O)[C@@H]3O)cccc12	SIAE primary 56 (no result: HTRA1 inh) | SIAE confirm 53
CC(C)(C)OC(=O)N1CCN(C(=O)Nc2ccc3c(c2)OCCO3)CC1	SIAE primary 18 | SIAE confirm inactive
COc1cc(NC(=O)c2cccs2)c(OC)cc1NC(=O)Cc1ccccc1	SIAE primary 18.8 | SIAE confirm inactive
CC(=O)Nc1ccc(C(=O)CN2C(=O)NC3(CCCCCC3)C2=O)c(F)c1	none
COc1ccc(NC(=O)c2ccc(-c3ccc([N+](=O)[O-])cc3)o2)cc1OC	SIAE primary 19.0 | SIAE confirm inactive
NC(=S)N/N=C1\CCOc2ccc(Cl)cc21	SIAE primary 18 | SIAE confirm inactive
Cc1ccnc(SCc2cc(=O)c(OC(=O)c3ccc(C)c([N+](=O)[O-])c3)co2)n1	none (no result: TCR CD3 inh, HTRA1 inh)
COc1ccc(CC2=CC(=O)c3ccccc3C2=O)cc1	SIAE primary 17.9 | SIAE confirm inactive
CCC(C)N(C(=O)Cn1nc(Cc2ccncc2)c2ccccc2c1=O)C(C)CC (stereo not drawn)	none (no result: TCR CD3 inh, HTRA1 inh)
COc1ccccc1CCn1cnc(-c2ccccc2F)c1CC(C)C	none (no result: HTRA1 inh)
COc1ccc(C(=O)C2(C(=O)NCc3ccccc3)CC(c3ccccn3)=NO2)cc1 (stereo not drawn)	none (no result: TCR CD3 inh, HTRA1 inh)
Oc1ccc(Br)cc1/C=N/NC(=S)NCCc1ccccc1	SIAE primary 18 | SIAE confirm inactive
CC(=O)Nc1cc(-c2ccc(N3CCN(C)CC3)cc2)cn2c(-c3ccc(F)c(Cl)c3)cnc12	SIAE primary 18 (no result: HTRA1 inh) | SIAE confirm inactive
O=C1S/C(=C\c2ccc(O)c([N+](=O)[O-])c2)C(=O)N1Cc1cccc([N+](=O)[O-])c1	none (no result: HTRA1 inh)
COCCN(C(=O)COC(=O)/C=C/c1cccs1)c1c(N)n(Cc2ccccc2)c(=O)[nH]c1=O	SIAE primary 21 | SIAE confirm inactive
Cc1ccc(S(=O)(=O)Cc2ccc(C(=O)NCc3cccs3)o2)cc1	SIAE primary 69 | SIAE confirm inactive
COc1ccc(C2=Nn3c(nnc3-c3ccccc3OC)SC2)cc1OCC1CC1	SIAE primary 29 | SIAE confirm 27
COc1ccc(OC)c(CN2C(=O)CCCC2(C)c2nnnn2C2CCCC2)c1 (stereo not drawn)	none (no result: TCR CD3 inh, HTRA1 inh)
COc1ccc(CNC(=O)C2CCCN(c3nc4ccccc4o3)C2)cc1 (stereo not drawn)	none (no result: TCR CD3 inh, HTRA1 inh)
CCc1nc2sc3c(c2c(=O)o1)CCCC3	SIAE primary 20 | SIAE confirm inactive
CC1CCN(C(=O)/C(=C\c2ccco2)NC(=O)c2ccccc2)CC1	SIAE primary 23 | SIAE confirm inactive
CCCCNS(=O)(=O)CC1NCCc2ccccc21 (stereo not drawn)	none (no result: TCR CD3 inh, HTRA1 inh)
CCc1nnc(NC(=O)CCn2cnc3ccccc3c2=O)s1	SIAE primary 21.7 (no result: HTRA1 inh) | SIAE confirm inactive
Cc1ccc(NC(=S)c2ccc(N(C)C)cc2)cc1	SIAE primary 17.2 | SIAE confirm inactive
COC(=O)C1=C(C)N(Cc2ccc(C(F)(F)F)cc2)C(=NCc2ccccc2C(F)(F)F)NC1c1ccc(C(F)(F)F)cc1 (stereo not drawn)	none (no result: HTRA1 inh)
COc1cccc(CNC(=O)[C@H]2CCCN2C(=O)[C@H]2CCCN2C(=O)c2cccs2)c1	none (no result: HTRA1 inh)
Cc1cc2nc(C)c(Cl)c(=O)n2[nH]1	SIAE primary 34.5 | SIAE confirm inactive
COc1ccccc1C(=O)N1CCC2CCN(C(=O)OC(C)(C)C)C2C1 (stereo not drawn)	none (no result: HTRA1 inh)
COc1cccc(N2CCN(c3ncnc4c3[nH]c3ccccc34)CC2C)c1 (stereo not drawn)	none (no result: HTRA1 inh)
CC(Sc1nnc(Nc2ccccc2)s1)C(=O)Nc1nc(-c2ccccc2)cs1 (stereo not drawn)	SIAE primary 22 | SIAE confirm inactive
CCOCCCNC(=O)CN1C(=O)CSc2cc(S(=O)(=O)N3CCCCCC3)ccc21	SIAE primary 31 | SIAE confirm inactive
O=C(N[C@H](C(=O)N1CCC[C@H]1C(=O)NCCc1ccccc1Cl)c1ccccc1)c1cccs1	none (no result: HTRA1 inh)
COC(=O)c1cc(-c2cccc3c2sc2ccccc23)c(=O)n2c1CCC2	none (no result: TCR CD3 inh, HTRA1 inh)
CSc1ccc(/C=C/C(=O)c2ccc(NC(=O)Cc3ccccc3)cc2)cc1	TCR CD3 inh 51, SIAE primary 31 | SIAE confirm 45
COc1ccc(NC(C)=O)c([N+](=O)[O-])c1[N+](=O)[O-]	none
O=C1C(CSCc2ccccc2)NC(=S)N1c1ccccc1 (stereo not drawn)	SIAE primary 100.2 (no result: HTRA1 inh) | SIAE confirm inactive
CCOc1ccc(Nc2nc(N)c([N+](=O)[O-])c(NCc3ccccc3)n2)cc1	SIAE primary 20.2 | SIAE confirm 31.6
Cc1cc(O)c(CN(C)C)c2c1C(=O)/C(=C/c1ccco1)O2	none
CN1CCCCC(NC(=O)c2cccc(F)c2)C1=O (stereo not drawn)	none (no result: HTRA1 inh)
CC1=CC(C)(C)Nc2ccc(OC(=O)CN3C(=O)c4cccc5cccc(c45)C3=O)cc21	SIAE primary 19 | SIAE confirm inactive
C=CCN1[C@H](C)[C@H](c2ccccc2)Oc2cc(Br)ccc2S1(=O)=O	none (no result: HTRA1 inh)
O=C(/C=C/c1ccccc1)N1CCN(CC(O)COc2ccccc2)CC1 (stereo not drawn)	SIAE primary 19 | SIAE confirm inactive
CCCCOc1ccc(C(=O)NC2CCCCN(Cc3ccc(Cl)cc3)C2=O)cc1 (stereo not drawn)	none (no result: TCR CD3 inh, HTRA1 inh)
Cc1ccc2oc(=O)c(/C=C(\O)C(C)(C)C)nc2c1	none
CN(Cc1ccc2c(c1)CCCN2C)C(=O)[C@H]1O[C@@H](n2cnc3c(N)ncnc32)[C@H](O)[C@@H]1O	SIAE primary 59 (no result: HTRA1 inh) | SIAE confirm 47
